Assay [1] addresses T1, Dihydrofolate reductase (Mus musculus, UniProt P00375).
T1 sequence (P00375 whole entry): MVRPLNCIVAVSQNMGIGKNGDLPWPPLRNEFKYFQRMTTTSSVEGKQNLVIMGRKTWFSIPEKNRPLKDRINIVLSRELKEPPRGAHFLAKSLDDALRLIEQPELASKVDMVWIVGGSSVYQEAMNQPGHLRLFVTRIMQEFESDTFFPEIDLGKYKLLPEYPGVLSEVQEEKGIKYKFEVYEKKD
The experiment in a line: In vitro inhibitory activity against Dihydrofolate reductase in L1210 cell in mice. It counts as cell-based.

Assay [2] concerns L1210. The experiment in a line: Antitumor activity L1210 cell line as cell membrane transport activity. As to conditions: Mus musculus. The assay is classed as functional, cell-based.
For assay [3], the system named is L1210. The experiment in a line: Antitumor activity against L1210 cell line as cell membrane transport activity. The assay is classed as functional, Mus musculus.
Assay [4] relates to L1210. The experiment in a line: Inhibition of L1210 cell growth in mice. The note with it: Mus musculus. The assay is classed as functional, cell-based.
Assay [5] has as its system L1210. The experiment in a line: In vivo antitumor activity as increase in life span in mice with L1210 10E6 tumor cell implanted intraperitoneally; optimal dose is 768 mg/kg. It counts as functional. As to conditions: Mus musculus, L1210, ip, route intraperitoneal.
The test system of assay [6] is P388. The assay is described as follows: In vivo antitumor activity as increase in life span in mice with P388 10E6 tumor cell implanted intraperitoneally. It counts as functional, Mus musculus.
The test system of assay [7] is Ehrlich. The experiment in a line: In vitro antitumor activity against Erlich cell line. The assay is classed as functional, Mus musculus.
The subject of assay [8] is L1210. The assay is described as follows: (§1) In vitro antitumor activity against L1210 cell line. The assay is classed as functional, cell-based. The note with it: Mus musculus.
The subject of assay [9] is L1210. Described as §1. It counts as functional, Mus musculus.
For assay [10], the system named is Mus musculus. The experiment in a line: Antitumor activity in mice with L1210 Leukemia and percentage increase in life span was reported for 3 mice x 2 experiments at a dose of 432 mg/Kg. The assay is classed as functional. The essentials: (§2)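 L1210 leukemia-bearing mice dosed on a q2d × 5 schedule. Untreated controls were 5 mice × 12 experiments. Read-outs were MST (days ± SD), % ILS versus control, and body weight at termination (g ± SD).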

Assay [11] concerns Mus musculus. The assay is described as follows: Antitumor activity in mice with L1210 Leukemia and […] (MST) in days was reported for 3 mice x 2 experiments at a dose of 432 mg/Kg. It counts as functional. The essentials: as §2
In assay [12] the test system is Mus musculus. The assay is described as follows: Antitumor activity in mice with L1210 Leukemia and weight at termination of the therapy was reported for 3 mice x 2 experiments at a dose of 432 mg/Kg. It counts as functional.
Assay [13] relates to CCRF S-180. The assay is described as follows: In vitro antitumor activity against S180 cell line. The assay is classed as functional, Mus musculus.
Assay [14] relates to Epithelial cell line. The assay is described as follows: (§3) In vitro antitumor activity against epithelial cell line. The assay is classed as functional, Mus musculus.
The test system of assay [15] is Mus musculus. The assay is described as follows: Antitumor activity in mice with L1210 Leukemia and percentage increase in life span was reported for 3 mice x 2 experiments at a dose of 144 mg/kg. The assay is classed as functional. A digest of the protocol:
as §2

In assay [16] the test system is Mus musculus. The assay is described as follows: Antitumor activity in mice with L1210 Leukemia and […] (MST) in days was reported for 3 mice x 2 experiments at a dose of 144 mg/kg. It counts as functional. A digest of the protocol: as §2
In assay [17] the test system is Mus musculus. The experiment in a line: Antitumor activity in mice with L1210 Leukemia and weight at termination of the therapy was reported for 3 mice x 2 experiments at a dose of 144 mg/kg. It counts as functional.
Assay [18] has as its system Ehrlich. The assay is described as follows: In vitro antitumor activity against Erlich cell line,. It counts as functional, Mus musculus.
Assay [19] concerns L1210. The assay is described as follows: In vivo antitumor activity as increase in life span in mice with L1210 10E6 tumor cell implanted intraperitoneally; optimal dose is 12 mg/kg. The assay is classed as functional. The note with it: Mus musculus, L1210, ip, route intraperitoneal.
Assay [20] deals with Mus musculus. The assay is described as follows: Antitumor activity in mice with L1210 Leukemia and percentage increase in life span was reported for 5 mice x 12 experiments at a dose of 15 mg/Kg.
For assay [21], the species on record is Mus musculus. The assay is described as follows: Antitumor activity against L1210 cell […]. It counts as functional.
Assay [22] relates to Mus musculus. The experiment in a line: Antitumor activity in mice with L1210 Leukemia and weight at termination of the therapy was reported for 5 mice x 12 experiments at a dose of 15 mg/kg. The assay is classed as functional.
The subject of assay [23] is Epithelial cell. The assay is described as §3. It counts as functional, Mus musculus.
Assay [24] in a line: In vitro antitumor activity against S180 cells. The assay is classed as functional, Mus musculus, CCRF S-180.

Where only a bound is given, the exact number is not on record here.

As a reminder, the Ki is the dissociation constant of the complex between target and ligand, obtained from inhibition or displacement. Lower therefore signals higher affinity. Usually IC50 stands for the point on the concentration scale where inhibition reaches its midpoint. Low values mean greater potency, high ones weaker potency. As for `CN(Cc1cnc2nc(N)nc(N)c2n1)c1ccc(C(=O)NC(CNC(=O)c2ccc(Cl)cc2)C(=O)O)cc1` (stereo not given), affinity in [1] was put at a Ki of 0.00498 nM. Besides, the Efflux Ki in assay [2] was determined as 0.255 min⁻¹. In addition, in [3], the “Influx Ki” value amounted to 7430 nM. The molecule further gave an IC50 in [4] of 11.9 nM.

As a reminder, the ILS is the gain in survival time of treated over control animals, in per cent. Lower therefore signals little gain in survival. Molecule `CN(Cc1cnc2nc(N)nc(N)c2n1)c1ccc(C(=O)NC(CCCNC(=O)c2ccc(Cl)cc2)C(=O)O)cc1` (stereo not given) showed a Ki in [1] of 0.00531 nM. In assay [2], this molecule returned an Efflux Ki of 0.437 min⁻¹. Moreover, the “Influx Ki” value in [3] was found to be 4320 nM. Besides, the ILS at 768 mg/kg in assay [5] was found to be 104%. This molecule also gave an IC50 in [4] of 1.71 nM.

As to `CN(Cc1cnc2nc(N)nc(N)c2n1)c1ccc(C(=O)NC(CCCNC(=O)OC(C)(C)C)C(=O)O)cc1` (stereo not given), half-maximal inhibition in [4] (IC50) required 97 nM.

In [1], `CCOC(=O)C(CNC(=O)N(CCCl)N=O)NC(=O)c1ccc(N(C)Cc2cnc3nc(N)nc(N)c3n2)cc1` (stereo not given) had a Ki of 3.24 nM. The same molecule had an Efflux Ki in assay [2] of 0.202 min⁻¹. Besides, in assay [3], the “Influx Ki” value turned out to be 46900 nM. In addition, the increase in life span (ILS) in assay [6] is recorded as 113%. Half-maximal inhibition in [4] (IC50) required 2900 nM.

For `CN(Cc1cnc2nc(N)nc(N)c2n1)c1ccc(C(=O)NC(CNC(=O)NC(CCC(=O)O)C(=O)O)C(=O)O)cc1` (stereo not given), in [1], the Ki was 0.00471 nM. In assay [2], the Efflux Ki came to 0.234 min⁻¹. Besides, the “Influx Ki” value in [3] came out at 16400 nM. This molecule came in with a half-maximal inhibitory concentration (IC50) in assay [4] of 200 nM.

`CN(Cc1cnc2nc(N)nc(N)c2n1)c1ccc(C(=O)NC(CCNC(=O)OC(C)(C)C)C(=O)O)cc1` (stereo not given) showed an IC50 in [4] of 333 nM.

With `CN(Cc1cnc2nc(N)nc(N)c2n1)c1ccc(C(=O)NC(CN)C(=O)O)cc1` (stereo not given), in assay [4], the IC50 is 1030 nM.

Take `CN(Cc1cnc2nc(N)nc(N)c2n1)c1ccc(C(=O)NC(CCNC(=O)c2ccc(Cl)cc2)C(=O)O)cc1` (stereo not given): in assay [1], the affinity corresponds to a Ki of 0.00642 nM. In addition, the Efflux Ki in [2] is 1.21 min⁻¹. The “Influx Ki” value in assay [3] amounted to 4670 nM. The same molecule showed an IC50 in assay [4] of 27.3 nM.

Regarding `CN(Cc1cnc2nc(N)nc(N)c2n1)c1ccc(C(=O)NC(CCN)C(=O)O)cc1` (stereo not given), the IC50 in assay [4] was found to be 1360 nM.

In assay [1], `CCOC(=O)C(CNC(=O)N(C)N=O)NC(=O)c1ccc(N(C)Cc2cnc3nc(N)nc(N)c3n2)cc1` (stereo not given) yielded an inhibition constant Ki of 6.35 nM. This molecule returned an Efflux Ki in [2] of 0.298 min⁻¹. In [3], the “Influx Ki” value turned out to be 42400 nM. Also, the ILS in assay [6] turned out to be 58%. In assay [4], this molecule showed an IC50 of 3650 nM.

In assay [1], `CN(Cc1cnc2nc(N)nc(N)c2n1)c1ccc(C(=O)NC(CNC(N)=O)C(=O)O)cc1` (stereo not given) yielded a Ki of 35 nM. In addition, the “Influx Ki” value in assay [7] was 12500 nM; in assay [9] it was 11600 nM; in assay [13] it was 11600 nM; in assay [14], greater than 500000 nM. The molecule further showed an Efflux Ki in assay [8] of 0.25 min⁻¹. The molecule also had an ILS at 432 mg/kg in assay [10] of 129%. Moreover, in [11], the MST was determined as 16.3 days. In assay [12], this molecule registered a Weight of 16 g. In addition, in assay [4], the midpoint of inhibition, the IC50, lay at 9.4 nM.

On to `CN(Cc1cnc2nc(N)nc(N)c2n1)c1ccc(C(=O)NC(CCCN)C(=O)O)cc1` (stereo not given), for which, in [4], the IC50 turned out to be 507 nM.

As for `CNC(=O)NCC(NC(=O)c1ccc(N(C)Cc2cnc3nc(N)nc(N)c3n2)cc1)C(=O)O` (stereo not given), the Ki in [1] is 14.2 nM. The “Influx Ki” value is 13400 nM in assay [7], 16700 nM in assay [9], 19700 nM in assay [13] and greater than 500000 nM in assay [14]. For the same molecule, the Efflux Ki in assay [8] was 0.27 min⁻¹. For the same molecule, the increase in lifespan (ILS) at 144 mg/kg in assay [15] is 12%. In [16], this molecule gave an MST of 7 days. The same molecule displayed a Weight in [17] of 20 g. Besides, the IC50 in assay [4] was determined as 34.3 nM.

As to `CN(Cc1cnc2nc(N)nc(N)c2n1)c1ccc(C(=O)N[C@@H](CCC(=O)O)C(=O)O)cc1` [METHOTREXATE], the “Influx Ki” value turned out to be 10100 nM in [18]; 4570 nM in assay [3]; 3700 nM in [9]; 11400 nM in [13]; 339000 nM in [23]. Besides, in assay [2], the Efflux Ki worked out at 0.203 min⁻¹. In [9], this molecule registered an Effllux of 0.23 min⁻¹. In addition, in [19], the ILS at 12 mg/kg stood at 173%. For the same molecule, the ILS at 15 mg/kg in assay [20] was determined as 152%. The half-maximal inhibitory concentration (IC50) in assay [21] and in assay [4] was 3.28 nM throughout. For the same molecule, in [22], the Weight is given as 19.8 g.

In assay [1], `CN(Cc1cnc2nc(N)nc(N)c2n1)c1ccc(C(=O)NC(CCNC(N)=O)C(=O)O)cc1` (stereo not given) returned a Ki of 0.004 nM. Further, the “Influx Ki” value in assay [7] is 15900 nM; in assay [9], 17300 nM; in assay [24], 24600 nM; in assay [14], greater than 500000 nM. Moreover, the Efflux Ki in assay [8] was found to be 0.19 min⁻¹. The ILS at 432 mg/kg in assay [10] worked out at 33%. Also, in [11], the MST is 9.3 days. For the same molecule, the Weight in [12] came to 21.6 g. The molecule further showed an IC50 in assay [4] of 21.8 nM.

With `CN(Cc1cnc2nc(N)nc(N)c2n1)c1ccc(C(=O)NC(CNC(=O)OC(C)(C)C)C(=O)O)cc1` (stereo not given), inhibition in assay [4] was half-maximal at 440 nM (IC50).

(Values after ChEMBL document CHEMBL1122910, “Syntheses and evaluation as antifolates of MTX analogues derived from 2, omega-diaminoalkanoic acids” (J Med Chem, 1985).)
